For orientation: inhibition means the drop in the measured response relative to a control, in per cent.

Where only a bound is given, the exact number is not on record here.

The results in this text go back to ChEMBL document CHEMBL1150377, “Design of antiangiogenic hypoxic cell radiosensitizers: 2-nitroimidazoles containing a 2-aminomethylene-4-cyclopentene-1,3-dione moiety” (Bioorg Med Chem, 2008).

Experiment [1] can be described thus: Radiosensitizing activity in mouse EMT6/KU cells assessed as enhancement ratio reducing surviving fraction of cells at […] after 5 to 7 days. It counts as functional. The procedure, abridged: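 They were then irradiated with 6 MV X-rays at 2.0 Gy/min, replated, and scored for colonies after 5–7 days. Survival curves were least-squares fitted. ER is the ratio of radiation doses giving 1% survival.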

The species named for experiment [2] is Gallus gallus. The experiment is described as follows: Antiangiogenic activity in chick embryo chorioallantoic membrane assessed as number of eggs showing 3 mm avascular zone at 100 ug relative to control. The format is functional, tissue-based. The essentials: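 Chick CAM assay on 4-day-old embryos in shell; 10 µL sample in 1% methyl cellulose/0.9% NaCl applied inside a ring on the CAM, 48 h at 37.6 °C, then fat emulsion injected to show vessels. Six eggs per group, repeated more than three times. Inhibition (%) = eggs with ≥3 mm avascular zone around ring / eggs in group ×100.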

Experiment [3] addresses Matrix metalloproteinase-9 (Bos taurus, UniProt P52176). The experiment is described as follows: Inhibition of bovine arterial endothelial cell MMP9. It counts as cell-based.
In experiment [4] the target is 72 kDa type IV collagenase (Homo sapiens, UniProt P08253). The experiment in a line: Inhibition of human bowes melanoma cell MMP2.
For experiment [5], the target named is Vascular endothelial growth factor receptor 1 (Homo sapiens, UniProt P17948). The experiment in a line: Inhibition of Flt1 expressed in mouse NIH3T3 cells by autoradiography. The format is cell-based.
Experiment [6] is described as follows: Radiosensitizing activity in mouse EMT6/KU cells assessed as enhancement ratio reducing surviving fraction of cells at 1 mM after 5 to 7 days. The format is functional. The essentials: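 EMT6/KU cells at 2×10⁶ cells/mL in drug-containing MEM in glass tubes, made hypoxic with 95% N₂/5% CO₂ for 60 min. Irradiated with 6 MV X-rays at 2.0 Gy/min, then plated. After 5–7 days replated for colony formation. Survival curves fitted by least squares; ER = ratio of radiation doses giving 1% survival.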

The target in experiment [7] is Epidermal growth factor receptor (Homo sapiens, UniProt P00533). The experiment is described as follows: Inhibition of human A431 cell EGFRK assessed as 32P phosphorylation by scintillation counter. The format is cell-based. As to conditions: a-431. The procedure, abridged:
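Solubilized A431 cell lysate, debris removed, incubated with or without EGF for 30 min at 25 °C. Reaction started with [γ-³²P]ATP, 10 min at 0 °C. After stopping and washing, receptor phosphorylation measured as ³²P by scintillation counting.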

72 kDa type IV collagenase, sequence (P08253 whole entry): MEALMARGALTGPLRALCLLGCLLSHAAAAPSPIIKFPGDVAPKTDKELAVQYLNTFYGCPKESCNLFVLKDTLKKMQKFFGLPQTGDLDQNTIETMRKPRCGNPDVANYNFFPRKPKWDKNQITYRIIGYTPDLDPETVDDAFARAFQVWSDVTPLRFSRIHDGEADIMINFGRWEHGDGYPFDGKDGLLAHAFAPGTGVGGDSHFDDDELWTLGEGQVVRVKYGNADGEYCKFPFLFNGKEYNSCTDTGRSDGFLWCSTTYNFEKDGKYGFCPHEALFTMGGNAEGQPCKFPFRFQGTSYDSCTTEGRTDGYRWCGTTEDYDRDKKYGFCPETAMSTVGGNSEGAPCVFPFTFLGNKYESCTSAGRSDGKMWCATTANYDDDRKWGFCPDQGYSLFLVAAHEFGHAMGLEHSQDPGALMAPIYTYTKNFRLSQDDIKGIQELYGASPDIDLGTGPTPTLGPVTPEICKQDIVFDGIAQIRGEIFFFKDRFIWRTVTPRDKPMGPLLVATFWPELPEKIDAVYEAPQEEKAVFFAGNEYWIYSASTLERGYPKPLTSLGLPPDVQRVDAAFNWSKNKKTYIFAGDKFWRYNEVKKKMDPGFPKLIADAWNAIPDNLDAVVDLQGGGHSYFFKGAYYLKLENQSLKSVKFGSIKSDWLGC
Epidermal growth factor receptor, sequence (P00533 whole entry): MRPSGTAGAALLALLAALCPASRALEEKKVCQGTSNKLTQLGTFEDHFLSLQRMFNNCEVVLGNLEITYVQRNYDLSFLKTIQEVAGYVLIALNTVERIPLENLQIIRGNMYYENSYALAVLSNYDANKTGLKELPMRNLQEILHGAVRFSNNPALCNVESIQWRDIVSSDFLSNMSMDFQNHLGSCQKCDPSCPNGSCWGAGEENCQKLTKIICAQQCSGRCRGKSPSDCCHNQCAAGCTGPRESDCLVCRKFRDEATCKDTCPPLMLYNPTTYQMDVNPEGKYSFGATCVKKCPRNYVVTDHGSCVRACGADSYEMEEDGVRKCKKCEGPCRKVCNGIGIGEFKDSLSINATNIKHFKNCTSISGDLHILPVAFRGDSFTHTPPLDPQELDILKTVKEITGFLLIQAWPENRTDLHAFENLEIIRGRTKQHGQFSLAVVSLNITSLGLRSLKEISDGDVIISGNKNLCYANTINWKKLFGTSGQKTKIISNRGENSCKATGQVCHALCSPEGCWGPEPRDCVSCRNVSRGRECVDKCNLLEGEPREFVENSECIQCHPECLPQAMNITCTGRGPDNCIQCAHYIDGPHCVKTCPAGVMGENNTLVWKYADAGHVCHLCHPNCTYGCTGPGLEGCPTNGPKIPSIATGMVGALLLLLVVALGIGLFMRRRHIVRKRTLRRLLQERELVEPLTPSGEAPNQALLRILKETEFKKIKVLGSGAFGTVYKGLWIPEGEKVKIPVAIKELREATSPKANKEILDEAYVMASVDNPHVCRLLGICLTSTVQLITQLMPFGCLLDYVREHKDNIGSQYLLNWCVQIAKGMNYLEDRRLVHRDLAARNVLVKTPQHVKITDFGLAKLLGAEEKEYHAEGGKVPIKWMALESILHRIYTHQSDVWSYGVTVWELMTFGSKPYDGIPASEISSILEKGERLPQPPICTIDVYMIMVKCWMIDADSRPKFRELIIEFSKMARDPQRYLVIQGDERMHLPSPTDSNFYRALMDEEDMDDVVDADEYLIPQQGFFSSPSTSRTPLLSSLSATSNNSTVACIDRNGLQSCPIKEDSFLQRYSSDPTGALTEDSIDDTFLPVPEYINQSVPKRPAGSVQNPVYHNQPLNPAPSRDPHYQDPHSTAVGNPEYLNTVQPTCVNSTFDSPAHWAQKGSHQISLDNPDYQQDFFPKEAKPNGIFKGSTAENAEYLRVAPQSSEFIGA
Vascular endothelial growth factor receptor 1, sequence (P17948 whole entry): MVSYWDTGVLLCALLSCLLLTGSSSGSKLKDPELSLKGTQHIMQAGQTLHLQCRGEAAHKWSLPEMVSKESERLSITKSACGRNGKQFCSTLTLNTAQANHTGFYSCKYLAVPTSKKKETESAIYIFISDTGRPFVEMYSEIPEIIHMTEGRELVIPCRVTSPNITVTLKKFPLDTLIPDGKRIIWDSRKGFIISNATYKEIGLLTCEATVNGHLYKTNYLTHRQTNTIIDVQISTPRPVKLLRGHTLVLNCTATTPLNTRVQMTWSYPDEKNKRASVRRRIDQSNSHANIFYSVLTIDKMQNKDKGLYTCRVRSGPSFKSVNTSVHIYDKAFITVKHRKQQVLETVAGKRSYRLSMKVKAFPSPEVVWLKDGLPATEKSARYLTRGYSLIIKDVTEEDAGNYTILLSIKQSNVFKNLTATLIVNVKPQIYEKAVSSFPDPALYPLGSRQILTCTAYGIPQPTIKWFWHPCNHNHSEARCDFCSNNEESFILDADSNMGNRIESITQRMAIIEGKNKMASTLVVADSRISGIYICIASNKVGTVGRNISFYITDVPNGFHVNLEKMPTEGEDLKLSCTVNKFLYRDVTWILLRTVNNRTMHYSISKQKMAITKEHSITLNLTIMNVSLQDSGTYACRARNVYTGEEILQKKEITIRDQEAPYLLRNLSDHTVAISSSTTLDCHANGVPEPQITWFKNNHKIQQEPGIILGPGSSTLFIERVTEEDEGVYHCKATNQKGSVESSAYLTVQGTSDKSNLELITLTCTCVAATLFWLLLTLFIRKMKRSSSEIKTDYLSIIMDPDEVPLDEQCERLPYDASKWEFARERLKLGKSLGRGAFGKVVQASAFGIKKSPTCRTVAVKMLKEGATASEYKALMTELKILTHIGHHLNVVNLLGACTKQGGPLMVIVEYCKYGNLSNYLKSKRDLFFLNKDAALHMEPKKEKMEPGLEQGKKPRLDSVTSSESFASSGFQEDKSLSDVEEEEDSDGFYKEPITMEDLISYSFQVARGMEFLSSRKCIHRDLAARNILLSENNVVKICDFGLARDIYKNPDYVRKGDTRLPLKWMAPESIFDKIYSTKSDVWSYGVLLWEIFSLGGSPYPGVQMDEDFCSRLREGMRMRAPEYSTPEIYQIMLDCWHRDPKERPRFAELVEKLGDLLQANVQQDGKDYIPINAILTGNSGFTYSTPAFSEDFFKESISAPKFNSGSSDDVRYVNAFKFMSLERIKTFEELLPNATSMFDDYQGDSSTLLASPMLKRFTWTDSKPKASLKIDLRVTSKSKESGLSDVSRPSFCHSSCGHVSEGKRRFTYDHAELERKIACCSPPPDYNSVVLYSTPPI
Matrix metalloproteinase-9, sequence (P52176 whole entry): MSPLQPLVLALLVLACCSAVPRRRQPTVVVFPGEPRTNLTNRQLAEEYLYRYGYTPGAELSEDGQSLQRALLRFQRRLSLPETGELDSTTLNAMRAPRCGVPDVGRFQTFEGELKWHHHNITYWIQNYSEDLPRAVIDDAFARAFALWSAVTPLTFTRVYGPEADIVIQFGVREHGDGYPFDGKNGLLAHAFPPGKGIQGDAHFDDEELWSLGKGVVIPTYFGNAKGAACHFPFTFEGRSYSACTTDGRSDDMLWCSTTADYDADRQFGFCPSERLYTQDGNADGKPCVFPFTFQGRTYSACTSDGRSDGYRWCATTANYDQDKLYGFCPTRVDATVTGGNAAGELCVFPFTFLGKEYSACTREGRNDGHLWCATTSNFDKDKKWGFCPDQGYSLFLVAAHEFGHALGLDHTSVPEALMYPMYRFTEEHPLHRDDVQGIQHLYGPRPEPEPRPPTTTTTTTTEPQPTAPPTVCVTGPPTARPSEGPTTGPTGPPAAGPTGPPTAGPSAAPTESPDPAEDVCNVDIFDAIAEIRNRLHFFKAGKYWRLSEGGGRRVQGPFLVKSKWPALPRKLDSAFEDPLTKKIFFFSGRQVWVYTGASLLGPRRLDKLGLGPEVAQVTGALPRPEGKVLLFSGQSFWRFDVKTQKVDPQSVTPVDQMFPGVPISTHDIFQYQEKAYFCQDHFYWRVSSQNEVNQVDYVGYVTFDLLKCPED

In the case of `COC[C@H](Cn1ccnc1[N+](=O)[O-])OC(=O)c1ccc(NC(=O)C(F)(F)F)cc1`, in experiment [1], the Ratio stood at 1.84. Further, in experiment [2], the inhibition was 83%. In addition, the IC50 in experiment [3] and in experiment [4] was above 240 µM⁻¹ in each case.
In the case of `COC[C@@H](Cn1ccnc1[N+](=O)[O-])OC(=O)c1ccc(NC=C2C(=O)C=CC2=O)cc1`, the IC50 came to 53 µM⁻¹ in experiment [3], 24 µM⁻¹ in experiment [4] and 23.4 µM⁻¹ in experiment [5].
Take `COC[C@@H](Cn1ccnc1[N+](=O)[O-])OC(=O)c1ccc(NC(=O)C(F)(F)F)cc1`: the Ratio in experiment [1] came to 2.02. The inhibition in experiment [2] was 43%. For the same molecule, the IC50 in experiment [3] and in experiment [4] was above 240 µM⁻¹ each time.
On to `O=C(Cn1ccnc1[N+](=O)[O-])NCCO` [ETANIDAZOLE], for which the Ratio in experiment [6] is listed as 1.72.
Take `COC[C@H](Cn1ccnc1[N+](=O)[O-])OC(=O)c1ccc(NC=C2C(=O)C=CC2=O)cc1`: the IC50 in experiment [7] came to 23 µM⁻¹.
In the case of `CC(C)(C)c1ccc(OC[C@@H](Cn2ccnc2[N+](=O)[O-])OC(=O)c2ccc(NC=C3C(=O)C=CC3=O)cc2)cc1`, the IC50 amounted to 67 µM⁻¹ in experiment [3], 1.8 µM⁻¹ in experiment [7] and 18.4 µM⁻¹ in experiment [5].
With `CC(C)(C)c1ccc(OC[C@H](Cn2ccnc2[N+](=O)[O-])OC(=O)c2ccc(NC=C3C(=O)C=CC3=O)cc2)cc1`, the IC50 in experiment [3] is 103 µM⁻¹; in experiment [7] it was 18.4 µM⁻¹; in experiment [4], 183 µM⁻¹; in experiment [5], 184 µM⁻¹.
